Experimental data: ChEMBL document CHEMBL1148749, “Targeting plague virulence factors: a combined machine learning method and multiple conformational virtual screening for the discovery of Yersinia protein kinase A inhibitors” (J Med Chem, 2007)

Legend:
[1] = Inhibition of Yersinia sp. PKA
How it was run: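 YpkA kinase activity measured by radiological assay with enzyme at 0.15 μM; IC50 values determined from this assay.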

[2] = Inhibition of MAPK; parameters: species or system Homo sapiens
Protein kinase C (PKC) = experiment: Inhibition of PKC; parameters: species or system Homo sapiens

| SMILES | IC50 [1] [µM] | IC50 [2] [µM] | IC50 (Protein kinase C (PKC)) [µM] |
| --- | --- | --- | --- |
| O=C1NC(=O)C(=Cc2ccc(Sc3ccc(Cl)cc3)c([N+](=O)[O-])c2)C(=O)N1 | 5.87 | 63 | > 200 |
| O=C1c2ccccc2C(=O)c2cc(S(=O)(=O)Nc3cccc([N+](=O)[O-])c3)ccc21 | 19.8 | > 200 | 165 |
| C=CCN1C(=O)NC(=O)/C(=C/c2ccc(-c3cc([N+](=O)[O-])ccc3Cl)o2)C1=O | 9.72 | 54.5 | 205.16 |
| O=C1Nc2ccc(Br)cc2/C1=C1/SC(=S)N(c2cccc(Cl)c2)C1=O | 1.81 | 2.45 | > 200 |
